pIC50: −log10 of the molar value. Values belong to the compound of their own block, whether it stands above or below them.
Columns and labels:
Rattus norvegicus [1] = experiment: Mean survival time of rats after skin allograft (intraperitoneal administration) at 10 mg/kg; toxic - animals died; type: ADME, organism-based; set-up: dose 10 mg/kg, route intraperitoneal; conditions: in vivo, ip
How it was run: (§1)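 LEW rat (male, 4 wk) dorsal skin grafted onto lateral thorax of F344 rats (male, 4 wk). Compounds in 20% (hydroxypropyl)-β-cyclodextrin given ip daily for 10 days from transplant day. Grafts inspected daily until rejection (>90% necrosis of graft epithelium); mean survival time in days ± SD, n = 4–5, Mann-Whitney U test. "Toxic" means animals died.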

[2] = Immunosuppressive activity on mouse allogenic MLR in vitro; type: functional
How it was run: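 Responders were BALB/c spleen cells (5 × 10⁵, H-2^d). Stimulators were an equal number of C57BL/6 spleen cells (H-2^b) treated with mitomycin C for 30 min at 37 °C. Co-culture in RPMI 1640 with 5 × 10⁻⁵ M 2-mercaptoethanol, 10% FCS and varied compound, 4 days at 37 °C, 5% CO₂. Proliferation read by MTT. IC50 is the mean of triplicates.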

Rattus norvegicus [3] = experiment: Mean survival time of rats after skin allograft (intraperitoneal administration) at 1 mg/kg; type: functional; how it was run: as §1
Rattus norvegicus [4] = experiment: Mean survival time of rats after skin allograft (intraperitoneal administration) at 3 mg/kg; type: functional; how it was run: as §1
Rattus norvegicus [5] = experiment: Mean survival time of rats after skin allograft (intraperitoneal administration) at 0.3 mg/kg; type: functional; how it was run: as §1
Rattus norvegicus [6] = experiment: Mean survival time of rats after skin allograft (intraperitoneal administration) at 10 mg/kg; type: functional; how it was run: as §1
Rattus norvegicus [7] = experiment: Mean survival time of rats after skin allograft (intraperitoneal administration) at 30 mg/kg; type: functional; how it was run: as §1
Rattus norvegicus [8] = experiment: Mean survival time of rats after skin allograft (intraperitoneal administration) at 100 mg/kg; toxic - animals died; type: ADME, organism-based; set-up: dose 100 mg/kg, route intraperitoneal; conditions: in vivo, ip; how it was run: as §1
Rattus norvegicus [9] = experiment: Mean survival time of rats after skin allograft (intraperitoneal administration) at 20 mg/kg; type: functional; how it was run: as §1
Rattus norvegicus [10] = experiment: Mean survival time of rats after skin allograft (intraperitoneal administration) at 30 mg/kg; toxic - animals died; type: ADME, organism-based; set-up: dose 30 mg/kg, route intraperitoneal; conditions: in vivo, ip; how it was run: as §1
Rattus norvegicus [11] = experiment: Mean survival time of rats after skin allograft (intraperitoneal administration) at 0.1 mg/kg; type: functional; how it was run: as §1
Rattus norvegicus [12] = experiment: Mean survival time of rats after skin allograft (intraperitoneal administration) at 20 mg/kg; toxic - animals died; type: ADME, organism-based; set-up: dose 20 mg/kg, route intraperitoneal; conditions: in vivo, ip; how it was run: as §1
Rattus norvegicus [13] = experiment: Mean survival time of rats after skin allograft (oral administration) at 0.3 mg/kg; type: functional
How it was run: as §1, with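 “5% (hydroxypropyl)methylcellulose” for “20% (hydroxypropyl)-β-cyclodextrin”, “orally,” for “ip”, “SD.” for “SD, n = 4–5, Mann-Whitney U test.”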

Rattus norvegicus [14] = experiment: Mean survival time of rats after skin allograft (oral administration) at 10 mg/kg; type: functional
How it was run: as §1, with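 “5% (hydroxypropyl)methylcellulose” for “20% (hydroxypropyl)-β-cyclodextrin”, “orally,” for “ip”, “SD.” for “SD, n = 4–5, Mann-Whitney U test.”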

Rattus norvegicus [15] = experiment: Mean survival time of rats after skin allograft (oral administration) at 1 mg/kg; type: functional
How it was run: as §1, with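 “5% (hydroxypropyl)methylcellulose” for “20% (hydroxypropyl)-β-cyclodextrin”, “orally,” for “ip”, “SD.” for “SD, n = 4–5, Mann-Whitney U test.”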

Rattus norvegicus [16] = experiment: Mean survival time of rats after skin allograft (oral administration) at 30 mg/kg; type: functional
How it was run: as §1, with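 “5% (hydroxypropyl)methylcellulose” for “20% (hydroxypropyl)-β-cyclodextrin”, “orally,” for “ip”, “SD.” for “SD, n = 4–5, Mann-Whitney U test.”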

Rattus norvegicus [17] = experiment: Mean survival time of rats after skin allograft (oral administration) at 100 mg/kg; toxic - animals died; type: ADME, organism-based; set-up: dose 100 mg/kg, route oral; conditions: in vivo
How it was run: as §1, with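 “5% (hydroxypropyl)methylcellulose” for “20% (hydroxypropyl)-β-cyclodextrin”, “orally,” for “ip”, “SD.” for “SD, n = 4–5, Mann-Whitney U test.”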

Rattus norvegicus [18] = experiment: Mean survival time of rats after skin allograft (oral administration) at 3 mg/kg; type: functional
How it was run: as §1, with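 “5% (hydroxypropyl)methylcellulose” for “20% (hydroxypropyl)-β-cyclodextrin”, “orally,” for “ip”, “SD.” for “SD, n = 4–5, Mann-Whitney U test.”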

Mus musculus = species: Mus musculus; experiment: Effect of compound on IL-2 production from alloantigen-stimulated mouse spleen cells; type: functional, cell-based
How it was run: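 BALB/c spleen cells at 5×10^6 cells/mL co-cultured with an equal number of mitomycin C-pretreated C57BL/6 spleen cells, with or without test compound, in RPMI 1640 with 5×10^-5 M 2-mercaptoethanol and 10% FCS; 48 h at 37 °C. Supernatant IL-2 activity measured by IL-2-dependent CTLL-2 proliferation, given in units/mL.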

Rattus norvegicus [19] = experiment: Mean survival time of rats after skin allograft (oral administration) at 0.1 mg/kg; type: functional
How it was run: as §1, with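 “5% (hydroxypropyl)methylcellulose” for “20% (hydroxypropyl)-β-cyclodextrin”, “orally,” for “ip”, “SD.” for “SD, n = 4–5, Mann-Whitney U test.”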

Rattus norvegicus [20] = experiment: Mean survival time of rats after skin allograft (intraperitoneal administration) at 1 mg/kg; toxic - animals died; type: ADME, organism-based; set-up: dose 1 mg/kg, route intraperitoneal; conditions: in vivo, ip; how it was run: as §1
Rattus norvegicus [21] = experiment: Mean survival time of rats after skin allograft (oral administration) at 30 mg/kg; toxic - animals died; type: ADME, organism-based; set-up: dose 30 mg/kg, route oral; conditions: in vivo
How it was run: as §1, with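 “5% (hydroxypropyl)methylcellulose” for “20% (hydroxypropyl)-β-cyclodextrin”, “orally,” for “ip”, “SD.” for “SD, n = 4–5, Mann-Whitney U test.”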

SMILES: CCCCCCCCCCCCCCCCCCC(N)(CO)CO
- MST (Rattus norvegicus [1]): Toxic
- pIC50 [2]: 7.92
- MST (Rattus norvegicus [3]): 14.8 days
- MST (Rattus norvegicus [4]): 17.6 days
- MST (Rattus norvegicus [5]): 11.2 days

SMILES: CCCCCCC(O)CCCCCCCCC[C@@H](O)[C@H](O)C(N)(CO)CO (stereo partly specified)
- MST (Rattus norvegicus [6]): 12.2 days
- MST (Rattus norvegicus [7]): 12.5 days
- pIC50 [2]: 5.79
- MST (Rattus norvegicus [3]): 9.2 days
- MST (Rattus norvegicus [4]): 11 days
- MST (Rattus norvegicus [8]): Toxic

- pIC50 [2]: 5.43
SMILES: CCCCCCCCC(N)(CO)CO

SMILES: CCCCCCCCCCCCCCCC[C@@H](O)[C@H](O)C(N)(CO)CO
- MST (Rattus norvegicus [6]): 11.8 days
- MST (Rattus norvegicus [9]): 15 days
- pIC50 [2]: 6.49
- MST (Rattus norvegicus [3]): 8.2 days
- MST (Rattus norvegicus [4]): 9.2 days
- MST (Rattus norvegicus [10]): Toxic

- pIC50 [2]: 8.00
SMILES: CCCCCCCCCCCCC/C=C/C[C@H]1OC(=O)[C@](N)(CO)[C@H]1O

SMILES: CCCCCCCCCCCCCCCCC(N)(CO)CO
- pIC50 [2]: 8.00
- MST (Rattus norvegicus [11]): 10.5 days
- MST (Rattus norvegicus [3]): 38.5 days
- MST (Rattus norvegicus [12]): Toxic
- MST (Rattus norvegicus [4]): 41.8 days
- MST (Rattus norvegicus [5]): 14.3 days

SMILES: CCCCCCCCCCCCCCC(N)(CO)CO
- MST (Rattus norvegicus [13]): 13.6 days
- MST (Rattus norvegicus [14]): 46.4 days
- MST (Rattus norvegicus [15]): 24.4 days
- MST (Rattus norvegicus [16]): 52.2 days
- MST (Rattus norvegicus [1]): Toxic
- pIC50 [2]: 8.23
- MST (Rattus norvegicus [11]): 11.2 days
- MST (Rattus norvegicus [3]): 39 days
- MST (Rattus norvegicus [4]): 44.4 days
- MST (Rattus norvegicus [17]): Toxic
- MST (Rattus norvegicus [18]): 36.4 days
- pIC50 (Mus musculus): < 6.00
- MST (Rattus norvegicus [5]): 23.1 days
- MST (Rattus norvegicus [19]): 10.3 days

- pIC50 [2]: 6.36
SMILES: CCCCCCCCCCC(N)(CO)CO

- pIC50 [2]: 6.57
SMILES: CCCCCCCCCCCCC(N)(CO)CO

SMILES: C/C=C/C[C@@H](C)[C@@H](O)[C@H]1C(=O)N[C@@H](CC)C(=O)N(C)CC(=O)N(C)[C@@H](CC(C)C)C(=O)N[C@@H](C(C)C)C(=O)N(C)[C@@H](CC(C)C)C(=O)N[C@@H](C)C(=O)N[C@H](C)C(=O)N(C)[C@@H](CC(C)C)C(=O)N(C)[C@@H](CC(C)C)C(=O)N(C)[C@@H](C(C)C)C(=O)N1C [CYCLOSPORINE]
- MST (Rattus norvegicus [14]): 13.5 days
- MST (Rattus norvegicus [15]): 8.5 days
- MST (Rattus norvegicus [16]): 20.5 days
- MST (Rattus norvegicus [7]): 19.4 days
- MST (Rattus norvegicus [3]): 7.6 days
- MST (Rattus norvegicus [18]): 10.3 days

SMILES: CCCCCCCCCCCCC/C=C/C[C@@H](O)[C@H](O)[C@@](N)(CO)C(=O)O
- MST (Rattus norvegicus [20]): Toxic
- pIC50 [2]: 8.92
- MST (Rattus norvegicus [11]): 9 days
- MST (Rattus norvegicus [5]): 10.6 days

- pIC50 [2]: 8.44
SMILES: CCCCCCCCCCCCC/C=C/C[C@H]1OC(=O)[C@](N)(CO)[C@@H]1O

SMILES: CCCCCCCCCCCCC/C=C/C[C@@H](O)[C@H](O)C(N)(CO)CO
- MST (Rattus norvegicus [6]): 14 days
- MST (Rattus norvegicus [9]): 16.6 days
- pIC50 [2]: 7.25
- MST (Rattus norvegicus [3]): 8.2 days
- MST (Rattus norvegicus [4]): 9.8 days
- MST (Rattus norvegicus [10]): Toxic

- pIC50 [2]: 6.72
SMILES: CCCCCCCCCCCCCCCCCCCCC(N)(CO)CO

- pIC50 [2]: 5.80
SMILES: CCCCCCCCCCCCCCCCCCCCCCC(N)(CO)CO

SMILES: CCCCCCC(O)CCCCCC/C=C/C[C@@H](O)[C@H](O)[C@@](N)(CO)C(=O)O (stereo partly specified)
- MST (Rattus norvegicus [20]): Toxic
- pIC50 [2]: 8.20
- MST (Rattus norvegicus [11]): 7.6 days
- MST (Rattus norvegicus [5]): 9.6 days

SMILES: CCCCCCCCCCCCCCCC(N)(CO)CO
- MST (Rattus norvegicus [13]): 28.5 days
- MST (Rattus norvegicus [14]): 8.3 days
- MST (Rattus norvegicus [15]): 35.5 days
- MST (Rattus norvegicus [1]): Toxic
- pIC50 [2]: 8.54
- MST (Rattus norvegicus [18]): 47 days
- MST (Rattus norvegicus [21]): Toxic
- MST (Rattus norvegicus [19]): 18.8 days

SMILES: CCCCCCC(O)CCCCCC/C=C/C[C@@H](O)[C@H](O)C(N)(CO)CO (stereo partly specified)
- MST (Rattus norvegicus [6]): 11.8 days
- MST (Rattus norvegicus [9]): 13.4 days
- pIC50 [2]: 8.33
- MST (Rattus norvegicus [3]): 8.2 days
- MST (Rattus norvegicus [4]): 9.2 days
- MST (Rattus norvegicus [10]): Toxic

SMILES: CCCCCCC(=O)CCCCCC/C=C/C[C@@H](O)[C@H](O)[C@@](N)(CO)C(=O)O [MYRIOCIN]
- MST (Rattus norvegicus [20]): Toxic
- pIC50 [2]: 8.52

- pIC50 [2]: 7.92
SMILES: CCCCCCCCCCCCCC(N)(CO)CO

Source: ChEMBL document CHEMBL1129383, “Potent immunosuppressants, 2-alkyl-2-aminopropane-1,3-diols” (J Med Chem, 1996)
